The values below come from ChEMBL document CHEMBL3861990, “Elaboration of a proprietary thymidylate kinase inhibitor motif towards anti-tuberculosis agents” (Bioorg Med Chem, 2016).

SMILES strings stand for the structures. pKi: −log10 of the molar value.

A short description of one experiment: Inhibition of recombinant Mycobacterium tuberculosis TMPK using dTMP as substrate measured after 1 min in presence of ATP/pyruvate kinase/lactate dehydrogenase/nucleoside diphosphate kinase by coupled spectrophotometric assay. The method in brief:
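Medium: 50 mM Tris-HCl pH 7.4, 50 mM KCl, 2 mM MgCl2, 0.2 mM NADH, 1 mM phosphoenolpyruvate, and 2 units each of LDH, pyruvate kinase and NDP kinase. ATP fixed at 0.5 mM and dTMP at 0.05 mM. Analogues varied from 0.01 to 1 mM. Result reported as Ki.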
Turning to `Nc1nc(=O)n([C@H]2C[C@H](O)[C@@H](CO)O2)cc1Br`, the negative logarithm of the Ki (pKi) was 5.30.

As to `Cc1cn([C@H]2CCN(Cc3cccc(Oc4ccccc4)c3)C2)c(=O)[nH]c1=O`, the pKi is 5.11.

Consider `Cc1cn([C@@H]2CCCN(Cc3ccc(Oc4ccccc4)cc3)C2)c(=O)[nH]c1=O`, for which the negative logarithm of the Ki (pKi) is 3.86.

Take `Cc1cn([C@@H]2CCN(Cc3cccc(Oc4ccccc4)c3)C2)c(=O)[nH]c1=O`: the negative logarithm of the Ki (pKi) was 5.09.

Turning to `Cc1cn([C@H]2CCCN(Cc3ccc(Oc4ccccc4)cc3)C2)c(=O)[nH]c1=O`, the negative logarithm of the Ki (pKi) is 4.67.

On to `Cc1cn(CC2CCN(Cc3cccc(Oc4ccccc4)c3)C2)c(=O)[nH]c1=O` (racemic), for which the pKi is 3.96.

Consider `Cc1cn(CC2CCN(Cc3ccc(Oc4ccccc4)cc3)C2)c(=O)[nH]c1=O` (racemic), for which the negative-log Ki (pKi) is 3.57.

As to `Cc1cn(C2CCCN(Cc3ccc(Oc4ccccc4)cc3)C2)c(=O)[nH]c1=O` (racemic), the negative-log Ki (pKi) is 4.65.

For the compound `Cc1cn(C2CCCN(C(=O)c3ccc(Oc4ccccc4)cc3)C2)c(=O)[nH]c1=O` (racemic), the negative logarithm of the Ki (pKi) is 4.84.

Turning to `Cc1cn(CC2CCCN(Cc3cccc(Oc4ccccc4)c3)C2)c(=O)[nH]c1=O` (racemic), the pKi was 3.73.

As for `Cc1cn(C2CCCN(C(=O)c3cccc(Oc4ccccc4)c3)C2)c(=O)[nH]c1=O` (racemic), the pKi was 5.68.

A further experiment can be described thus: Inhibition of recombinant Mycobacterium tuberculosis TMPK expressed in Escherichia coli using dTMP as substrate in presence of ATP/pyruvate kinase/lactate dehydrogenase/nucleoside diphosphate kinase by coupled spectrophotometric assay. In a few lines: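 Coupled assay read at 334 nm. Medium: 50 mM Tris-HCl pH 7.4, 50 mM KCl, 2 mM MgCl2, 0.2 mM NADH, 1 mM phosphoenolpyruvate, and 2 units each of LDH, pyruvate kinase and NDP kinase. ATP fixed at 0.5 mM and dTMP at 0.05 mM. Analogues varied from 0.01 to 1 mM. Result reported as Ki.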
In the case of `Cc1cn(C/C=C\CN2c3cccc4cccc(c34)S2(=O)=O)c(=O)[nH]c1=O`, the pKi was 6.57.

In general, pKi refers to the Ki on a negative log10 scale, so that one unit is a factor of ten.
